Assay results gathered from unrelated publications.
Each line is one published result; the experiments were not run side by side.
Target: STE20/SPS1-related proline-alanine-rich protein kinase (STK39, Homo sapiens, UniProt Q9UEW8)

COc1cnc(Nc2cccc(S(N)(=O)=O)c2)nc1N1CCN(c2ccccc2)C(=O)C1  remaining binding (binding; competition with immobilised ligand; 1 µM): 99%
N[C@@H]1CCN(c2nccc(-c3cnn4ncccc34)n2)C1  remaining binding (binding; 1 µM): 100%
CN(C)c1ncnc(-c2ccc3nc(Nc4cc(CN5CCN(C(=O)CC(F)(F)F)CC5)ccn4)[nH]c3c2)c1Cl  remaining binding (cell-free assay; competition with immobilised ligand; 1 µM): 69%
CNC(=O)[C@@H]1CC[C@@H](n2c(-c3ccc4cnccc4c3)nc3ccc(C(=O)NCc4cccc(C(N)=O)c4)cc32)C1  remaining binding (binding; competition with immobilised ligand; 1 µM): 100%
N#CC1(c2ccccn2)CCN(Cc2cc(C(=O)N3CCCC3)c(=O)n3ccccc23)CC1  remaining binding (cell-free assay; competition with immobilised ligand; 1 µM): 75%
C[C@@H]1CCN(c2nccc(-c3cnn4ncccc34)n2)C1  remaining binding (binding; 1 µM): 59%
O=C(NCCCN1CCOCC1)c1ccc(Nc2nccc(-c3cc4ccccc4s3)n2)cc1  remaining binding (binding; competition with immobilised ligand; 1 µM): 73%
CN(C)c1nccc(-c2cnc3ncccn23)n1  remaining binding (binding; 1 µM): 51%
O=C(NCCCN1CCOCC1)c1ccc(Nc2ncc(Cl)c(-c3ccc(Cl)s3)n2)cc1  remaining binding (binding; competition with immobilised ligand; 1 µM): 54%
c1cncc(-c2cccc(Nc3nccc(NC4CCCCC4)n3)c2)c1  remaining binding (binding; competition with immobilised ligand; 10 µM): 97%
Cc1cc(NC(=O)c2cccc(S(F)(F)(F)(F)F)c2)cc(-n2ccn3nc(-c4cccnc4)cc23)c1  remaining binding (cell-free assay; competition with immobilised ligand; 1 µM): 100%
c1cnn2ncc(-c3ccnc(N4CCC45COC5)n3)c2c1  remaining binding (binding; 1 µM): 41%
O=C(NCc1ncc(C(F)(F)F)cc1Cl)c1ccc2c(c1)C1(CCS(=O)(=O)CC1)[C@H](C1CC1)N2S(=O)(=O)c1ccc(F)cc1  remaining binding (cell-free assay; competition with immobilised ligand; 1 µM): 84%
O=C(NCC1CCOCC1)c1n[nH]cc1NC(=O)c1c(F)cccc1F  remaining binding (binding; competition with immobilised ligand; 1 µM): 96%
CN(C)c1nccc(-c2cnn3ncccc23)n1  remaining binding (binding; 1 µM): 28%
Cc1nc(C2CCN(C(=O)c3ccc(OC(F)(F)F)cc3N)CC2)c2ncc(N3CCN(C)CC3)cc2n1  remaining binding (cell-free assay; competition with immobilised ligand; 1 µM): 100%
CCN1CCN(Cc2ccc(C(=O)Nc3ccc(C)c(Oc4ccc5c(c4)CC(=O)N5)c3)cc2C(F)(F)F)CC1  remaining binding (binding; competition with immobilised ligand; 1 µM): 68%
FC(F)(F)Oc1cccc(-c2cnc3ccc(-c4ccncc4)nn23)c1  remaining binding (binding; competition with immobilised ligand; 5 µM): 83%
O=C1NC(c2ccccn2)Sc2ccccc21 (stereo not drawn)  remaining binding (cell-free assay; competition with immobilised ligand; 1 µM): 89%
CN(C)c1ncc(F)c(-c2cnn3ncccc23)n1  remaining binding (binding; 1 µM): 74%
O=C(c1ccc(Nc2nccc(-c3cc4ccccc4s3)n2)cc1)N1CCC(N2CCCC2)CC1  remaining binding (binding; competition with immobilised ligand; 1 µM): 85%
